The list is not random: actives were taken first. Their share in the collection is about 4.5%.
RGS4 inh – human RGS4 inhibition; 310,000 compounds, 0.45% hits; B-score at 10 µM; HEK293 M3R/RGS4 inducible, Fluo-4 calcium flux; stronger effect = higher value; triggered by carbachol at its EC20; AID 463165;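 active = B-score, a plate-corrected calcium signal, over three deviations above library mean, with baseline fluorescence within five deviations of library mean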;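 note: RGS4 expression induced by doxycycline in cells with stable M3 receptor; B-score is computed from the integrated fluorescence ratio over baseline after carbachol; higher B-score means a larger calcium signal and so more RGS4 inhibition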
Target sequence (P49798 whole entry, looked up): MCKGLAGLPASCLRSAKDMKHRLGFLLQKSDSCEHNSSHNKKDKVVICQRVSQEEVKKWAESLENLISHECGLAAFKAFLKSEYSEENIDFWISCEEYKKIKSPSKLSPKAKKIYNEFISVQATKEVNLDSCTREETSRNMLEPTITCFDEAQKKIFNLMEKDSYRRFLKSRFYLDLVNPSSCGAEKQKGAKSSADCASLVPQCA
RGS4 pot – potentiators or activators of RGS4. HEK293 M3R/inducible RGS4, carbachol calcium flux Fluo4; stronger effect = lower value. B-score at 10 µM. 310,000 compounds, 0.92% hits;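 active = B-score of the integrated calcium signal more than 4 SD below the library mean, with starting fluorescence not abnormally high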;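 note: negative B-score means reduced calcium response which marks RGS4 activation or potentiation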
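Also added: carbachol at ECmax as muscarinic agonist stimulus; Assay system: HEK293 cells with stable M3R and inducible RGS4; Timing: overnight RGS4 induction, 30 min dye load 37 °C, 20 min compound RT; Measured by: Fluo4-AM (2 µM) calcium-flux fluorescence, kinetic read.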
MrgX1 antag – antagonists of human MrgX1 receptor | Q96LB2 | MRGX1-HEK293 calcium flux, Fluo-4, BAM8-22 antagonism; stronger effect = lower value | B-score at 10 µM | 310,000 compounds, 1.3% hits | AID 588676;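 active = calcium-response B-score plate-corrected more than 3 library SD below zero, starting fluorescence within 5 deviations, no agonist response on first addition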;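 note: peak minus trough fluorescence over baseline after final BAM8-22 challenge near maximal dose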
MrgX1 PAM – human MrgX1 positive allosteric modulation, primary screen. B-score at 10 µM. MrgX1-HEK293, Fluo-4 calcium flux, FDSS; stronger effect = higher value. AID 588675. 310,000 compounds, 0.63% hits;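 active = plate-corrected calcium response at least 3 library SD above typical, normal starting fluorescence, not activating the receptor alone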;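 note: compound read alongside a low EC10 to EC30 dose of BAM8-22 agonist; peak minus trough fluorescence over baseline measured at the second addition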
MrgX1 ag – activates human MrgX1 receptor signaling. MrgX1-HEK293 cells, Fluo-4 calcium fluorescence, agonist mode; stronger effect = higher value. Q96LB2. B-score at 10 µM. AID 588627. 310,000 compounds, 0.44% hits;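 active = calcium response B-score plate-corrected fluorescence ratio at least 3 library SD, with starting fluorescence B-score inside 5 SD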
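Assay system: MrgX1-expressing HEK293 cells / Amount: fifteen thousand cells per well / Doses: test compound in the initial addition of three / Timing: cells plated overnight, dye loaded 0.5 h 37 °C, 0.5 h room temperature / Technique: kinetic calcium dye fluorescence, Fluo-4 NW / Control set: positive and negative controls per plate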
PHOSPHO1 block – PHOSPHO1 (human) inhibition. Q8TCT1. recombinant PHOSPHO1, absorbance phosphatase assay. inhibition, % at 13.3 µM. 290,000 compounds, 1.1% hits. AID 1565; in the data active = inhibition above about 60%
Target sequence (Q8TCT1 whole entry, looked up): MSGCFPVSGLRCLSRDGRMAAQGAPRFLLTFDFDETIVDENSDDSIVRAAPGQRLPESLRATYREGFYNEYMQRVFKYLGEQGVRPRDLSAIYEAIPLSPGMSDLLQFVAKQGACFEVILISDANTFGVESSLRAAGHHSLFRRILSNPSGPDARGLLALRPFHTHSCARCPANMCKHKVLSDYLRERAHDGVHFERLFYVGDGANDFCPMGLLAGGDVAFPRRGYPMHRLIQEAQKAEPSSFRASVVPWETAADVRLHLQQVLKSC
MrgX1 antag conf – reconfirmed antagonist of human MrgX1 receptor signaling; MrgX1-HEK293, BAM8-22 calcium flux, Fluo-4; stronger effect = lower value; 2,300 compounds, 19% hits; remaining BAM8-22 calcium response % of control (stronger effect = lower value), % at 10 µM; AID 602420; shares compounds with MrgX1 antag;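 active = remaining agonist calcium response no higher than 100% minus 3 SD of agonist-only control wells, with starting fluorescence near control levels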;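 note: agonist BAM8-22 given at a near maximal EC90 to ECmax level; peak minus minimum fluorescence divided by baseline after agonist addition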
HEK293 Ca flux – activity in parental HEK293 cells lacking MrgX1 | shares compounds with MrgX1 antag | Fluo-4 calcium fluorescence, FDSS | fluorescence ratio F(max-min)/F0 at 10 µM | 4,000 compounds, 2% hits;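 active = duplicate-averaged calcium fluorescence ratio at least three times the standard deviation of buffer wells, a nonspecific response in parental cells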
HEK293 Ca counter – MrgX1 allosteric activator counter-screen hit in parental HEK293 cells. shares compounds with MrgX1 antag. parental HEK293 calcium flux, Fluo-4 fluorescence ratio; stronger effect = higher value. fluorescence ratio F(max-min)/F0 at 10 µM. 4,000 compounds, 0.4% hits. AID 624114;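 active = calcium fluorescence ratio, averaged over duplicates, at least 3 SD of the buffer-well ratio, meaning a nonspecific response in receptor-free cells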;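 note: untransfected parental HEK293 lacking MrgX1 used as counterscreen for MrgX1 allosteric activators; fluorescence change taken during the second addition on a kinetic imager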
HEK293 Ca cntr2 – counter-screen for MrgX1 activators: effect in parental HEK293 cells. Fluo-4 calcium fluorescence (FDSS); stronger effect = higher value. shares compounds with MrgX1 antag. AID 624115. fluorescence ratio F(max-min)/F0 at 10 µM. 4,000 compounds, 8.7% hits;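 active = calcium fluorescence ratio at least three times the spread of buffer wells, meaning a non-specific response in parental cells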
* = called active by the depositor; i = inactive; x = no result shown.

SMILES	RGS4 inh	RGS4 pot	MrgX1 antag	MrgX1 PAM	MrgX1 ag	PHOSPHO1 block	MrgX1 antag conf	HEK293 Ca flux	HEK293 Ca counter	HEK293 Ca cntr2
c1ccc(CNCCc2ccc3c(c2)OCO3)nc1	i	i	i	i	i	-10.8	x	x	x	x
CC(C)[C@]12O[C@H]1[C@@H]1O[C@]13[C@]1(O[C@H]1C[C@H]1C4=C(CC[C@@]13C)C(=O)OC4)[C@@H]2O	i	i	i	i	i	11.8	x	x	x	x
CCOC(=O)C(O)(c1ccc(N(C)C(=O)c2ccc(Cl)c(Cl)c2)cc1)C(F)(F)F (stereo unspecified)	i	i	i	i	i	17.2	x	x	x	x
CN1CCc2nc(SCc3cccc(Br)c3)c(C#N)cc2C1	i	i	-4.73*	i	i	-5.9	i	i	i	i
O=C(CN1CCOCC1)c1ccc2cc[nH]c2c1	i	i	i	i	i	-17.3	x	x	x	x
O=C(CN1CC(c2ccccc2)CC1=O)Nc1cccc(F)c1 (stereo unspecified)	i	i	i	i	i	-6.1	x	x	x	x
CCn1c(O)c(C=NCc2cccs2)c(=O)[nH]c1=O	i	i	i	i	i	-3.4	x	x	x	x
O=C1NC(=O)C(CCc2ccccn2)(Cc2ccc3c(c2)OCO3)C(=O)N1CCc1ccccc1 (stereo unspecified)	i	i	-5.24*	i	i	14.7	i	i	i	i
CC(C)n1cc(C(=O)N(CC(=O)NC(C)(C)C)Cc2ccccc2)cn1	i	i	i	i	i	-13.3	x	x	x	x
COC(=O)C1=C(c2ccc(S(C)(=O)=O)cc2)C[C@@H]2CC[C@H]1N2C(=O)NCc1ccc(C(F)(F)F)cc1	i	i	i	i	i	x	x	x	x	x
CC(C)CCNC(=O)c1c(N)n(Cc2ccc3c(c2)OCO3)c2nc3ccccc3nc12	i	i	i	i	i	11.3	x	x	x	x
COC(=O)C(O)(c1ccc(N(C)C(=O)c2ccc(Cl)c(Cl)c2)cc1)C(F)(F)F (stereo unspecified)	i	i	-7.79*	i	i	2.5	i	i	i	i
COc1ccc(C(=O)CN2CCOCC2)cc1F	i	i	-5.17*	i	i	55.2	i	i	i	i
Cc1nnc(SCc2nc3ccccc3c(=O)n2-c2ccccc2Cl)n1N	i	i	-8.23*	i	i	21.5	82.4%*	i	i	i
CC(C)CC12CN3CCN(CC(C3)C1O)C2 (stereo unspecified)	i	i	i	i	i	-9.2	x	x	x	x
CC(C)CNC(=O)c1c(N)n(Cc2ccc3c(c2)OCO3)c2nc3ccccc3nc12	i	i	-5.96*	i	i	-4.4	i	i	i	53.6*
COc1ccc(C(=O)Oc2cccc3cccnc23)cc1S(=O)(=O)N1CCOCC1	i	i	-5.97*	i	i	32.3	i	i	i	i
Nc1ccc([As](=O)(O)O)cc1	i	i	-6.01*	i	i	8.4	i	i	i	i
CCc1nc2ccccc2c(=O)n1-c1ccccc1[N+](=O)[O-]	i	i	i	i	i	7.0	x	x	x	x
CCCCCn1c(=O)c(C(=O)NC(C)c2ccccc2)c(O)c2ccccc21 (stereo unspecified)	i	i	-4.75*	i	i	19.0	i	i	i	i
CSc1ccc(C(=O)C2CCCN(Cc3cc4ccccc4[nH]3)C2)cc1 (stereo unspecified)	i	-7.12*	-5.15*	i	i	32.2	79.4%*	i	i	i
O=C(CN1CC(c2ccccc2)CC1=O)Nc1ccc(F)cc1 (stereo unspecified)	i	i	-10.2*	i	i	0.1	i	i	i	i
COC(=O)c1ccc(NC(=O)CSc2nc3ccc(N4C(=O)C5C6C=CC(C6)C5C4=O)cc3s2)cc1 (stereo unspecified)	i	i	-7.39*	i	i	-4.6	55.4%*	i	i	i
COc1ccc(C(=O)N2CCOCC2)cc1S(=O)(=O)N1CCC(C)CC1	i	i	i	i	i	2.9	x	x	x	x

From PubChem BioAssay
